Source: ChEMBL document CHEMBL1687899, “Structure-activity relationships in nucleotide oligomerization domain 1 (Nod1) agonistic γ-glutamyldiaminopimelic acid derivatives” (J Med Chem, 2011)
Each block holds one molecule with its values, some of them ahead of it. Active and inactive are the calls of the source. No cut-off for these calls is given here.

Key:
[1] = target: T1, Nucleotide-binding oligomerization domain-containing protein 1 (Homo sapiens, UniProt Q9Y239); experiment: Agonist activity at human NOD-1 expressed in human HEK293 cells assessed as NF-kappaB induction by spectrophotometric analysis; assay type: functional, cell-based
T1 sequence (Q9Y239 whole entry): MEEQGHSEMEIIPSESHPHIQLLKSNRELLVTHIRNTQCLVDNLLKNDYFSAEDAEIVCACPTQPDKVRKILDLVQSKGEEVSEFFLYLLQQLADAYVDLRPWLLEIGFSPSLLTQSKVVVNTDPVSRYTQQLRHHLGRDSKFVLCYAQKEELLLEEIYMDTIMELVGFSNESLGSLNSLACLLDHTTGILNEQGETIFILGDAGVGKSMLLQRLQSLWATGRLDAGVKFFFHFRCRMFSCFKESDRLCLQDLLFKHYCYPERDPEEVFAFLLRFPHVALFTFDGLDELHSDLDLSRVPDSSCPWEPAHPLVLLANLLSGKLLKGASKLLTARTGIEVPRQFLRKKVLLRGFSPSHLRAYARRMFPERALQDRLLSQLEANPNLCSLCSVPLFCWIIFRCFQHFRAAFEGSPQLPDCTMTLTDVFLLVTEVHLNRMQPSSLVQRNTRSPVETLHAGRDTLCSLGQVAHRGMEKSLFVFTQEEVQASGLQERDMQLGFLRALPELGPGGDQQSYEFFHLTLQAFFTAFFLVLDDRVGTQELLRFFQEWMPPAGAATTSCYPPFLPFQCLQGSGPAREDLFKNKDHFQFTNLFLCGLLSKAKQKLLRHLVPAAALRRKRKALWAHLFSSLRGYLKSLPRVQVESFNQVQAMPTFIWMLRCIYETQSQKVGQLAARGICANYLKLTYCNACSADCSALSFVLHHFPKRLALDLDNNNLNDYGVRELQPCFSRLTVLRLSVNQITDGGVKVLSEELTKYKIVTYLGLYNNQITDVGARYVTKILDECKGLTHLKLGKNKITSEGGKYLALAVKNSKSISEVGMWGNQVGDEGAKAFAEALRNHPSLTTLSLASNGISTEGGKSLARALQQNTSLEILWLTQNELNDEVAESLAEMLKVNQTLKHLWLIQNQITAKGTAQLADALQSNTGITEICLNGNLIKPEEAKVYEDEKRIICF
Summary of the method: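 HEK-Blue cells (HEK293 stably transfected with human Nod1 and an NF-κB/AP-1-inducible secreted alkaline phosphatase reporter) were kept in selection medium with zeocin and normocin. Cells at ~10^5 cells/mL were grown to confluency and then given graded compound concentrations. Supernatant sAP was read spectrophotometrically at 620 nm with an alkaline phosphatase-specific chromogen.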

[2] = Upregulation of p38 MAPK expression in human […] by flow cytometry; assay type: functional, cell-based
Summary of the method: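 Fresh heparinized human whole blood was incubated with graded compound concentrations diluted in saline for 15 min at 37°C. Erythrocytes were lysed and leukocytes fixed in one step, then permeabilized in ice-cold methanol for 30 min. Cells were stained 60 min with PE anti-phospho-p38MAPK (pT180/pY182) or a PE IgG1 κ isotype control. Flow cytometry acquired 20,000 gated events.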

[3] = Upregulation of CD11b expression in human […] by flow cytometry; assay type: functional, cell-based
Summary of the method: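 Fresh anticoagulated human whole blood was incubated with graded compound dilutions for 1 h at 37°C, with saline negative controls. Samples were chilled 15 min, then stained with anti-CD11b/Mac-1 on ice for 30 min so only surface CD11b was labelled. Erythrocytes were lysed and leukocytes fixed, then washed. Flow cytometry in single-color PE mode acquired 20,000 gated events.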

PBMC [4] = experiment: Upregulation of interleukin 17A in human PBMC at 20 ug/ml after 2 hrs; assay type: functional
Summary of the method: (§1)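 PBMCs were isolated from fresh heparin-anticoagulated human blood and stimulated with compound at 20 μg/mL for 2 h. Total RNA was extracted from treated and negative-control PBMC samples for transcriptomal profiling.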

PBMC [5] = experiment: Downregulation of interleukin 1RAPL1 in human PBMC at 20 ug/ml after 2 hrs; assay type: functional; summary of the method: as §1
PBMC [6] = experiment: Upregulation of interleukin 22 in human PBMC at 20 ug/ml after 2 hrs; assay type: functional; summary of the method: as §1
PBMC [7] = experiment: Downregulation of interleukin 22RA1 in human PBMC at 20 ug/ml after 2 hrs; assay type: functional; summary of the method: as §1
PBMC [8] = experiment: Upregulation of interleukin 17RD in human PBMC at 20 ug/ml after 2 hrs; assay type: functional; summary of the method: as §1
PBMC [9] = experiment: Upregulation of interleukin 24 in human PBMC at 20 ug/ml after 2 hrs; assay type: functional; summary of the method: as §1
PBMC [10] = experiment: Upregulation of interleukin 1RN in human PBMC at 20 ug/ml after 2 hrs; assay type: functional; summary of the method: as §1
PBMC [11] = experiment: Upregulation of interleukin 1alpha in human PBMC at 20 ug/ml after 2 hrs; assay type: functional; summary of the method: as §1
[12] = target: Triggering receptor expressed on myeloid cells 1 (Homo sapiens) (UniProt Q9NP99); experiment: Induction of TREM-1-mediated activation of PPAR signalling pathway in human PBMC at 20 ug/ml; summary of the method: as §1
PBMC [13] = experiment: Upregulation of interleukin 12B in human PBMC at 20 ug/ml after 2 hrs; assay type: functional; summary of the method: as §1
[14] = target: Triggering receptor expressed on myeloid cells 1 (Homo sapiens) (UniProt Q9NP99); experiment: Induction of TREM-1-mediated dendritic cell maturation in human PBMC at 20 ug/ml; summary of the method: as §1
PBMC [15] = experiment: Upregulation of interleukin 8 in human PBMC at 20 ug/ml after 2 hrs; assay type: functional; summary of the method: as §1
PBMC [16] = experiment: Upregulation of interleukin 20 in human PBMC at 20 ug/ml after 2 hrs; assay type: functional; summary of the method: as §1
PBMC [17] = experiment: Upregulation of interleukin 1F10 in human PBMC at 20 ug/ml after 2 hrs; assay type: functional; summary of the method: as §1
[18] = target: Triggering receptor expressed on myeloid cells 1 (Homo sapiens) (UniProt Q9NP99); experiment: Induction of TREM-1-mediated activation of IRF by cytosolic pattern recognition receptors in human PBMC at 20 ug/ml; summary of the method: as §1
PBMC [19] = experiment: Upregulation of interleukin 3 in human PBMC at 20 ug/ml after 2 hrs; assay type: functional; summary of the method: as §1
[20] = target: Triggering receptor expressed on myeloid cells 1 (Homo sapiens) (UniProt Q9NP99); experiment: Induction of TREM-1-mediated T-helper cell differentiation in human PBMC at 20 ug/ml; assay type: cell-based; summary of the method: as §1
[21] = target: Triggering receptor expressed on myeloid cells 1 (Homo sapiens) (UniProt Q9NP99); experiment: Induction of TREM-1-mediated activation of TNFR2 signalling pathway in human PBMC at 20 ug/ml; summary of the method: as §1
[22] = target: Triggering receptor expressed on myeloid cells 1 (Homo sapiens) (UniProt Q9NP99); experiment: Induction of TREM-1-mediated activation of IL12 signalling and production in human PBMC at 20 ug/ml; summary of the method: as §1
PBMC [23] = experiment: Upregulation of interleukin 10 in human PBMC at 20 ug/ml after 2 hrs; assay type: functional; summary of the method: as §1
[24] = target: Triggering receptor expressed on myeloid cells 1 (Homo sapiens) (UniProt Q9NP99); experiment: Induction of TREM-1-mediated activation of NF-kappaB signalling pathway in human PBMC at 20 ug/ml; summary of the method: as §1
[25] = target: Triggering receptor expressed on myeloid cells 1 (Homo sapiens) (UniProt Q9NP99); experiment: Induction of TREM-1-mediated activation of IL-6 signaling pathway in human PBMC at 20 ug/ml; summary of the method: as §1
[26] = target: Triggering receptor expressed on myeloid cells 1 (Homo sapiens) (UniProt Q9NP99); experiment: Induction of TREM-1-mediated activation of communication between innate and adaptive immune cells in human PBMC at 20 ug/ml; assay type: cell-based; summary of the method: as §1
PBMC [27] = experiment: Upregulation of interleukin 2RA in human PBMC at 20 ug/ml after 2 hrs; assay type: functional; summary of the method: as §1
PBMC [28] = experiment: Upregulation of interleukin 1F5 in human PBMC at 20 ug/ml after 2 hrs; assay type: functional; summary of the method: as §1
PBMC [29] = experiment: Upregulation of interleukin 6 in human PBMC at 20 ug/ml after 2 hrs; assay type: functional; summary of the method: as §1
[30] = target: Triggering receptor expressed on myeloid cells 1 (Homo sapiens) (UniProt Q9NP99); experiment: Induction of TREM-1-mediated activation of p38 MAPK signalling pathway in human PBMC at 20 ug/ml; summary of the method: as §1
PBMC [31] = experiment: Downregulation of interleukin 31RA in human PBMC at 20 ug/ml after 2 hrs; assay type: functional; summary of the method: as §1
PBMC [32] = experiment: Upregulation of interleukin 1F9 in human PBMC at 20 ug/ml after 2 hrs; assay type: functional; summary of the method: as §1
PBMC [33] = experiment: Downregulation of interleukin 8RB in human PBMC at 20 ug/ml after 2 hrs; assay type: functional; summary of the method: as §1
[34] = target: Triggering receptor expressed on myeloid cells 1 (Homo sapiens) (UniProt Q9NP99); experiment: Induction of TREM-1-mediated activation of IL-10 signalling pathway in human PBMC at 20 ug/ml; summary of the method: as §1
PBMC [35] = experiment: Downregulation of interleukin 1RAP in human PBMC at 20 ug/ml after 2 hrs; assay type: functional; summary of the method: as §1
PBMC [36] = experiment: Upregulation of interleukin 19 in human PBMC at 20 ug/ml after 2 hrs; assay type: functional; summary of the method: as §1
[37] = target: Triggering receptor expressed on myeloid cells 1 (Homo sapiens) (UniProt Q9NP99); experiment: Induction of TREM-1-mediated LXR/RXR activation in human PBMC at 20 ug/ml; summary of the method: as §1
[38] = target: Triggering receptor expressed on myeloid cells 1 (Homo sapiens) (UniProt Q9NP99); experiment: Induction of TREM-1-mediated activation of IL-9 signalling pathway in human PBMC at 20 ug/ml; summary of the method: as §1
PBMC [39] = experiment: Upregulation of interleukin 18 in human PBMC at 20 ug/ml after 2 hrs; assay type: functional; summary of the method: as §1
PBMC [40] = experiment: Upregulation of interleukin 1B in human PBMC at 20 ug/ml after 2 hrs; assay type: functional; summary of the method: as §1

Sequence of Triggering receptor expressed on myeloid cells 1 (Homo sapiens) (Q9NP99 whole entry, looked up): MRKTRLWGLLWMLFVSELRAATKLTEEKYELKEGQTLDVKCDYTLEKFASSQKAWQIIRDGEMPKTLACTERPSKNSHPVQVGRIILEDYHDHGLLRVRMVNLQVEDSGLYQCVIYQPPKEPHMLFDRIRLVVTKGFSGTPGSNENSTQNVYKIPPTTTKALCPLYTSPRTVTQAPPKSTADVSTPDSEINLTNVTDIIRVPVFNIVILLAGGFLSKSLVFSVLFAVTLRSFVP

EC50 [1]: > 100 nM
SMILES: CCCCCCCCCCCC(=O)N[C@H](CCC(=O)NC(CCCCC(=O)O)C(=O)O)C(=O)O (stereo partly drawn)

EC50 [1]: 0.39 nM
SMILES: CCCCCCCCCCCOC(=O)CCCC(=O)NC(CCCC(N)C(=O)O)C(=O)O (stereo not drawn)

EC50 [1]: 0.027 nM
SMILES: CCCCCCCCCCCC(=O)N[C@H](CCC(=O)NC(CCCC(N)C(=O)O)C(=O)O)C(=O)O (stereo partly drawn)
Activity [2]: Dose-dependent effect
Activity [3]: Dose-dependent effect

Activity [12]: Active
Activity [14]: Active
Activity [18]: Active
Activity [20]: Active
Activity [21]: Active
Activity [22]: Active
EC50 [1]: 0.0015 nM
Activity [24]: Active
Activity [25]: Active
Activity [26]: Active
Activity [30]: Active
Activity [34]: Active
Activity [37]: Active
Activity [38]: Active
SMILES: CCCCCCCCCCCCN(CCCCCCCCCCCC)[C@H](CCC(=O)NC(CCCC(N)C(=O)O)C(=O)O)C(=O)O (stereo partly drawn)
fold change (FC) (PBMC [4]): 10.56
fold change (FC) (PBMC [5]): 2.06
fold change (FC) (PBMC [6]): 3.87
fold change (FC) (PBMC [7]): 3.69
fold change (FC) (PBMC [8]): 3.17
fold change (FC) (PBMC [9]): 3.41
fold change (FC) (PBMC [10]): 4.94
Activity [2]: Dose-dependent effect
fold change (FC) (PBMC [11]): 14.34
fold change (FC) (PBMC [13]): 6.13
fold change (FC) (PBMC [15]): 2.29
fold change (FC) (PBMC [16]): 4
fold change (FC) (PBMC [17]): 2.05
fold change (FC) (PBMC [19]): 5.99
fold change (FC) (PBMC [23]): 3.62
fold change (FC) (PBMC [27]): 3.57
fold change (FC) (PBMC [28]): 3.15
fold change (FC) (PBMC [29]): 29.54
fold change (FC) (PBMC [31]): 4.05
fold change (FC) (PBMC [32]): 11.1
fold change (FC) (PBMC [33]): 2.75
fold change (FC) (PBMC [35]): 2.02
fold change (FC) (PBMC [36]): 30.39
fold change (FC) (PBMC [39]): 2.03
Activity [3]: Dose-dependent effect
fold change (FC) (PBMC [40]): 4.14

EC50 [1]: 0.826 nM
SMILES: CCCCCCCCCCCNC(=O)[C@H](N)CCC(=O)NC(CCCC(N)C(=O)O)C(=O)O (stereo partly drawn)

EC50 [1]: 0.504 nM
SMILES: CCCCCCCCCCCC(=O)NCCCC(=O)NC(CCCC(N)C(=O)O)C(=O)O (stereo not drawn)

EC50 [1]: > 100 nM
SMILES: CCCCCCCCCCCC(=O)N[C@H](CCC(=O)N[C@H](CCCCN)C(=O)O)C(=O)O
